# Experimental data: ChEMBL document CHEMBL3085708, “Identification and profiling of 3,5-dimethyl-isoxazole-4-carboxylic acid [2-methyl-4-((2S,3'S)-2-methyl-[1,3']bipyrrolidinyl-1'-yl)phenyl] amide as histamine H(3) receptor antagonist for the treatment of depression” (Bioorg Med Chem Lett, 2013); call rule not given here
# Key:
# [1] = Drug metabolism in rat plasma at 100 ng/ml after 4 hrs; format: ADME, cell-free; conditions: read-out: Drug metabolism
# How it was run: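 Compound spiked into blank plasma of human, mouse, rat, rabbit, macaque and dog at 100 ng/ml, then incubated in a 37 °C water bath for up to 4 h; percent metabolized reported.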
# [2] = Tmax in Sprague-Dawley rat brain at 10 mg/kg, po; format: ADME, organism-based; parameters: dose 10 mg/kg, route oral
# How it was run: (§1)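 Male Sprague-Dawley rats dosed 2 mg/kg iv in saline (0.5 mg/mL) and 10 mg/kg po in 0.5% MC/0.2% Tween80 (1.0 mg/mL); plasma and brain concentrations followed.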
# [3] = species: Homo sapiens; test: Inhibition of sigma-2 receptor (unknown origin) at 10 uM relative to control
# [4] = Solubility of the compound in form of crystalline free base in gastrointestinal tract simulated media; format: physicochemical
# [5] = target: Cytochrome P450 3A4 (Homo sapiens, UniProt P08684); test: Inhibition of CYP3A4 (unknown origin) after 4 hrs; format: ADME
# [6] = Elimination half life in Sprague-Dawley rat plasma at 10 mg/kg, po; format: ADME, organism-based; parameters: dose 10 mg/kg, route oral; conditions: read-out: beta t1/2 (converted)
# How it was run: (§2)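 Single-dose PK; male OF1 mice and male Sprague-Dawley rats, 2 mg/kg iv and 10 mg/kg po. Mouse vehicles: iv 50% 1-methyl-2-pyrrolidinone in saline (1.0 mg/mL); po 5% DMSO/0.5% MC/0.2% Tween80 (1.0 mg/mL). Rat vehicles: iv saline (0.5 mg/mL); po 0.5% MC/0.2% Tween80 (1.0 mg/mL). Plasma and brain exposure read as AUC0-∞ and t1/2.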
# [7] = target: Histamine H3 receptor (Rattus norvegicus, UniProt Q9QYN8); test: Displacement of [3H]-methylhistamine from rat histamine H3 receptor (445 amino acid residues) transfected in human 293 cells after 1 hr by scintillation counting analysis; format: cell-based
# [8] = Oral bioavailability in Sprague-Dawley rat at 10 mg/kg; format: ADME, organism-based; conditions: in vivo; how it was run: as §1
# [9] = Tmax in OF1 mouse brain at 10 mg/kg, po; format: ADME, organism-based; parameters: dose 10 mg/kg, route oral
# How it was run: (§3)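 Male OF1 mice given 2 mg/kg iv (50% 1-methyl-2-pyrrolidinone in saline, 1.0 mg/mL) and 10 mg/kg po (5% DMSO/0.5% MC/0.2% Tween80, 1.0 mg/mL); plasma and brain exposure measured; B/P ratio from iv AUC.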
# [10] = Elimination half life in OF1 mouse plasma at 10 mg/kg, po; format: ADME, organism-based; parameters: dose 10 mg/kg, route oral; conditions: read-out: beta t1/2 (converted); how it was run: as §2
# [11] = Inhibition of cytochrome P450 (unknown origin) by mechanism-based assay; format: ADME; conditions: human
# [12] = AUC (0 to infinity) in Sprague-Dawley rat brain at 10 mg/kg, po; format: ADME, organism-based; parameters: time infinity, dose 10 mg/kg, route oral; how it was run: as §2
# [13] = Tmax in OF1 mouse plasma at 10 mg/kg, po; format: ADME, organism-based; parameters: dose 10 mg/kg, route oral; how it was run: as §3
# [14] = tested on: Mus musculus; test: Toxicity in mouse assessed as effect on behavioral activity at 10 to 30 mg/kg, po by Irwin test; format: organism-based; parameters: dose 10-30 mg/kg, route oral; conditions: in vivo
# How it was run: (§4)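 Irwin exploratory general behaviour study in male mice; single oral doses of 0, 10 and 30 mg/kg; behavioural, neurologic and autonomic effects observed.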
# [15] = AUC (0 to infinity) in Sprague-Dawley rat brain at 2 mg/kg, iv; format: ADME, organism-based; parameters: time infinity, dose 2 mg/kg, route intravenous; how it was run: as §2
# [16] = target: Histamine H3 receptor (Homo sapiens, UniProt Q9Y5N1); test: Inverse agonist activity at human histamine H3 receptor (445 amino acid residues) expressed in CHO cells by CRE-luciferase reporter gene assay; format: functional, cell-based
# [17] = AUC (0 to infinity) in OF1 mouse brain at 2 mg/kg, iv; format: ADME, organism-based; parameters: time infinity, dose 2 mg/kg, route intravenous; how it was run: as §2
# [18] = target: Cytochrome P450 2C9 (Homo sapiens, UniProt P11712); test: Inhibition of CYP2C9 (unknown origin) after 4 hrs; format: ADME
# [19] = target: Sigma non-opioid intracellular receptor 1 (Homo sapiens) (UniProt Q99720); test: Inhibition of sigma-1 receptor (unknown origin) at 10 uM relative to control
# [20] = Drug metabolism in rabbit liver microsomes; format: ADME, Oryctolagus cuniculus, Microsome; conditions: read-out: Drug metabolism
# [21] = Drug metabolism in mouse liver microsomes; format: ADME, Microsome; conditions: read-out: Drug metabolism
# [22] = Volume of distribution in Sprague-Dawley rat at 2 mg/kg, iv; format: ADME, organism-based; parameters: dose 2 mg/kg, route intravenous; conditions: in vivo; how it was run: as §1
# [23] = Elimination half life in Sprague-Dawley rat brain at 2 mg/kg, iv; format: ADME, organism-based; parameters: dose 2 mg/kg, route intravenous; conditions: read-out: beta t1/2 (converted); how it was run: as §2
# [24] = Cmax in OF1 mouse plasma at 10 mg/kg, po; format: ADME, organism-based; parameters: dose 10 mg/kg, route oral
# How it was run: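 Oral PK at 10 mg/kg po in male OF1 mice (vehicle 5% DMSO/0.5% MC/0.2% Tween80, 1.0 mg/mL) and male Sprague-Dawley rats (vehicle 0.5% MC/0.2% Tween80, 1.0 mg/mL). Cmax and tmax taken from plasma and brain concentration–time profiles.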
# [25] = Solubility of the compound in form of crystalline free base in water; format: physicochemical
# [26] = AUC (0 to infinity) in OF1 mouse plasma at 10 mg/kg, po; format: ADME, organism-based; parameters: time infinity, dose 10 mg/kg, route oral; how it was run: as §2
# [27] = AUC (0 to infinity) in Sprague-Dawley rat plasma at 10 mg/kg, po; format: ADME, organism-based; parameters: time infinity, dose 10 mg/kg, route oral; how it was run: as §2
# [28] = tested on: Mus musculus; test: Toxicity in mouse assessed as effect on autonomic activity at 10 to 30 mg/kg, po by Irwin test; format: organism-based; parameters: dose 10-30 mg/kg, route oral; conditions: in vivo; how it was run: as §4
# [29] = tested on: Mus musculus; test: Plasma clearance in OF1 mouse at 2 mg/kg, iv; format: ADME, organism-based; parameters: dose 2 mg/kg, route intravenous; conditions: in vivo; how it was run: as §3
# [30] = tested on: Rattus norvegicus; test: Antidepression-like activity in po dosed rat assessed as decrease in immobility time by forced swimming test; format: functional
# How it was run: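 Rat forced-swim test, immobility time as read-out. Test agent given po in MC/0.6% + H2O at 1, 3 and 10 mg/kg; imipramine reference at 60 mg/kg po.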
# [31] = Elimination half life in OF1 mouse brain at 2 mg/kg, iv; format: ADME, organism-based; parameters: dose 2 mg/kg, route intravenous; conditions: read-out: beta t1/2 (converted); how it was run: as §2
# Sigma non-opioid intracellular receptor 1 (Homo sapiens), sequence (Q99720 whole entry): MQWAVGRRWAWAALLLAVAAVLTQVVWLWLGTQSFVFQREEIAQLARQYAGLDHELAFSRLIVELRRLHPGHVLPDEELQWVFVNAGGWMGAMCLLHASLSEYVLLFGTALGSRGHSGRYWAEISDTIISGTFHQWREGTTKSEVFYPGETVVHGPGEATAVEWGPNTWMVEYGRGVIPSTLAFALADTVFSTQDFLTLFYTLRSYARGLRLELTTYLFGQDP
# Cytochrome P450 2C9, sequence (P11712 whole entry): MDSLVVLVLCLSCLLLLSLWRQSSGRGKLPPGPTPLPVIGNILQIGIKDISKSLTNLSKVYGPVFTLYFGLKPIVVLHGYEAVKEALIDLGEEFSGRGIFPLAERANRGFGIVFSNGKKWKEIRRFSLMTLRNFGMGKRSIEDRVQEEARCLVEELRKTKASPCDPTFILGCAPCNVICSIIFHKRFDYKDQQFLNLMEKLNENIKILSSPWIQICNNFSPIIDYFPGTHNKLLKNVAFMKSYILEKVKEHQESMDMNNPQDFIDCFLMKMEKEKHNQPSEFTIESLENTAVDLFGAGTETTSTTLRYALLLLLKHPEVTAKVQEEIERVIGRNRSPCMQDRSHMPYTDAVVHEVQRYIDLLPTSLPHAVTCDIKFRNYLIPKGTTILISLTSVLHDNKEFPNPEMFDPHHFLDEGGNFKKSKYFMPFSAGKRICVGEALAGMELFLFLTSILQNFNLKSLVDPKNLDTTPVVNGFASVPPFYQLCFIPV
# Cytochrome P450 3A4, sequence (P08684 whole entry): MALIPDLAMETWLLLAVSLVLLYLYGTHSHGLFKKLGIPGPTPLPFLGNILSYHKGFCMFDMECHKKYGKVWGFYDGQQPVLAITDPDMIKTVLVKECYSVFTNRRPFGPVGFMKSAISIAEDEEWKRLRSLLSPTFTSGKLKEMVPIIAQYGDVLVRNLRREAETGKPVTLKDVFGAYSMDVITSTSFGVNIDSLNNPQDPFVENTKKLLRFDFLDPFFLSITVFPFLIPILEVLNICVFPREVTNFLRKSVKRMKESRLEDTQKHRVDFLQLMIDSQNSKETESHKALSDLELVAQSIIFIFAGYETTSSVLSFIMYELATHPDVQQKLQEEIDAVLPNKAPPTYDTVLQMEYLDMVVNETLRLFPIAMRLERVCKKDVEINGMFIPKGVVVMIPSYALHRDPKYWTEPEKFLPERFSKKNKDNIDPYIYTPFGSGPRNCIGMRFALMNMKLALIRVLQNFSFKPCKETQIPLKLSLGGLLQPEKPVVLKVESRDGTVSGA
# Histamine H3 receptor (Homo sapiens, UniProt Q9Y5N1), sequence (Q9Y5N1 whole entry): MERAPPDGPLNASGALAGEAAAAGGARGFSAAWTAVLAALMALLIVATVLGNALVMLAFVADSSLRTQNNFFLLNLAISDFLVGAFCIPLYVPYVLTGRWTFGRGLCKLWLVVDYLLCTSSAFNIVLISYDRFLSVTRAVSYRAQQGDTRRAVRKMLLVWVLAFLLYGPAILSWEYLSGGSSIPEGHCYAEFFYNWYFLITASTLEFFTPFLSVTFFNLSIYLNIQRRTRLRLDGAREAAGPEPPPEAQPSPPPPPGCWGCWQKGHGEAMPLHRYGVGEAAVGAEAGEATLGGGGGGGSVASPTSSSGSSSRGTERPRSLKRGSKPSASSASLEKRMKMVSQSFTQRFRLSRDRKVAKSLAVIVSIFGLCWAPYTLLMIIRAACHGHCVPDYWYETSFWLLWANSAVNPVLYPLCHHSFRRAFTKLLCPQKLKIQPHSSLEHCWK
# Histamine H3 receptor (Rattus norvegicus, UniProt Q9QYN8), sequence (Q9QYN8 whole entry): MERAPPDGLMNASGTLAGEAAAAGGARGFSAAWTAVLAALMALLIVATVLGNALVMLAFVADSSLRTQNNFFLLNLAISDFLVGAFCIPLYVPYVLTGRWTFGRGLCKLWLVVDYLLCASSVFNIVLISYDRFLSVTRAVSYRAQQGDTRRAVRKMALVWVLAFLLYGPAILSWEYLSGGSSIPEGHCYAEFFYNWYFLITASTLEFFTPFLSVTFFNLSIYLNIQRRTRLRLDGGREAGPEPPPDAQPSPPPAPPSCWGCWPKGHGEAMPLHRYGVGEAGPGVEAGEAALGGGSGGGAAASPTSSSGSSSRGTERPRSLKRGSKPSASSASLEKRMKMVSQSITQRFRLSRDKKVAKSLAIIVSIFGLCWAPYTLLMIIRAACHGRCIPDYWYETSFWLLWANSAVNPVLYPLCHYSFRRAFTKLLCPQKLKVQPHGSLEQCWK
smiles,measurement,setting,value
Cc1cc(N2CC[C@H](N3CCC[C@@H]3C)C2)ccc1NC(=O)c1c(C)noc1C,"metabolised at 4 h, 100 ng/ml",[1],< 5%
same,Tmax,[2],1 h
same,inhibition,[3],73%
same,solubility,[4],> 2000 µg/mL
same,IC50,[5],> 100000 nM
same,half-life,[6],7.8 h
same,Ki,[7],0.9 nM
same,bioavailability,[8],56%
same,Tmax,[9],0.17 h
same,half-life,[10],1.8 h
same,inhibition (INH),[11],Not Active
same,AUC(0-inf),[12],3400 ng·h/mL
same,Tmax,[13],0.17 h
same,Activity,[14],Non-toxic
same,AUC(0-inf),[15],1200 ng·h/mL
same,EC50,[16],0.7 nM
same,AUC(0-inf),[17],1100 ng·h/mL
same,IC50,[18],> 100000 nM
same,inhibition,[19],73%
same,metabolised,[20],< 5%
same,metabolised,[21],< 5%
same,Vd,[22],2.8 L/kg
same,half-life,[23],1.8 h
same,Cmax,[24],1680 ng/mL
same,solubility,[25],110 µg/mL
same,AUC(0-inf),[26],1900 ng·h/mL
same,AUC(0-inf),[27],3150 ng·h/mL
same,Activity,[28],Non-toxic
same,clearance,[29],50 mL/min/kg
same,Activity,[30],Dose-dependent effect
same,minimal effective dose,[30]; read-out: MED,10 mg/kg
same,half-life,[31],0.93 h
